Measured values from different studies.
Target: Protein kinase C iota type (PRKCI, Homo sapiens, UniProt P41743)
Residues used in one study (P41743 1-596): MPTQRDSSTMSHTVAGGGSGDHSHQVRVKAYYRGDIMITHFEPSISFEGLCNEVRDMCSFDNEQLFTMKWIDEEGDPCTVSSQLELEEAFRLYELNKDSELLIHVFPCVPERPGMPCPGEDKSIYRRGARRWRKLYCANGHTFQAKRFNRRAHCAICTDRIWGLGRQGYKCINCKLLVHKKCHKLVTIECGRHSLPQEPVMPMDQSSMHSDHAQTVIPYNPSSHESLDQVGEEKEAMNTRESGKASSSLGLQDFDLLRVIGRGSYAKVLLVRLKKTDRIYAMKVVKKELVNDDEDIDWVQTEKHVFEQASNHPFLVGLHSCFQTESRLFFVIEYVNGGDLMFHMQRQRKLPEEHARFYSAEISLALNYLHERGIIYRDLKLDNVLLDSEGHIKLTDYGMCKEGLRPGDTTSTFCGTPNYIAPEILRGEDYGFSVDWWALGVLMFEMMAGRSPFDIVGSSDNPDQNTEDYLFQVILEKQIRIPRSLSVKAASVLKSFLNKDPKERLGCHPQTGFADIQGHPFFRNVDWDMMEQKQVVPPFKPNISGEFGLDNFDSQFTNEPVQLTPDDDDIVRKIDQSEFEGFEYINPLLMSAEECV

Structure (SMILES) | assay | setting | quantity | value
O=C(Nc1cnn(-c2csc(C(=O)NC3COC3)c2)c1)Nc1c(F)cccc1Cl | enzyme activity, inhibitor | 5 µM | remaining activity | 87.4%
CN(C)C1CCN(CC#Cc2nn(C3CCCC3)c3nc(NCc4ccccc4)ncc23)C1 (stereo not drawn) | enzyme activity, inhibitor, FRET | 1 µM | inhibition | 5%
O=C1Nc2ccc(Cl)cc2C1=Cc1cc(Cl)c(O)c(Cl)c1 | cell-free assay | 0.5 µM | remaining signal | 94.1%
CCC(=O)N[C@@H]1CC[C@H](C(=O)N(C)c2ccc(-c3nc4ccccc4o3)cc2)C1 | cell-free assay, competition with immobilised ligand | 1 µM | remaining binding | 84%
CC(C)c1ccc(NC(=O)c2cccs2)c(-c2nc3ccccc3[nH]c2=O)c1 | enzyme activity, inhibitor | 1 µM | activity vs control | 94%
CC/C(=N\NC(=O)NCc1cccc(O)c1)c1ccc(O)c(C)c1O | enzyme activity, inhibitor | 0.1 µM | inhibition | 15.8%
Cc1cc(NC(=O)c2cccc3cc(-c4cccc5[nH]nc(N)c45)ccc23)ccc1F | enzyme activity, inhibitor | 0.1 µM | activity vs control | 98%
CN1CC(Oc2cnc(C#N)cc2-c2ccn3nc(NC(=O)C4CC4)cc3c2)C1 | enzyme activity, inhibitor | 1 µM | inhibition | -8%
Cc1c[nH]c2nccc(Oc3c(F)cc(Nc4cc(Cl)nc(N)n4)cc3F)c12 | cell-free assay, competition with immobilised ligand | 0.1 µM | remaining binding | 100%
CNC(=O)c1cc(Oc2ccc(NC(=O)Nc3ccc(Cl)c(C(F)(F)F)c3)cc2)ccn1 | enzyme activity, inhibitor | 10 µM | inhibition | 9%
CO[C@@H](C)c1c(Nc2ccc([C@H](N(C)C(=O)C3CCS(=O)(=O)CC3)C(F)(F)F)cc2)cnc2cc(Cl)nn12 | cell-free assay, competition with immobilised ligand | 1 µM | remaining binding | 72%
CCCCNc1ncc2c(-c3ccc(F)cc3)nn(C[C@H]3CC[C@H](N)CC3)c2n1 | target engagement in cells, inhibitor, chemoproteomics | 20 mM | inhibition | -5.8%
O=C(Nc1cnc(Oc2ccc(F)cc2)nc1)N1CCc2ncccc2[C@@H]1c1ccc(F)cc1 | cell-free assay, competition with immobilised ligand | 1 µM | remaining binding | 98%
COc1cc2ncnc(Nc3ccc(Oc4ccccc4)c(C)c3C)c2cc1OC | enzyme activity, inhibitor | 1 µM | inhibition | -4%
Cc1cc(NC(=O)c2cccc(S(F)(F)(F)(F)F)c2)cc(-n2ccn3nc(-c4cccnc4)cc23)c1 | cell-free assay, competition with immobilised ligand | 1 µM | remaining binding | 80.4%
CC(C)(C)c1nc(-c2cccc(NS(=O)(=O)c3c(F)cccc3F)c2F)c(-c2ccnc(N)n2)s1 | enzyme activity, inhibitor, radiometric | 1 µM | remaining activity | 100%
CC(C)(O)c1cncc(-c2nc3ccc(F)cc3n2C2CC2)c1 | cell-free assay, competition with immobilised ligand | 1 µM | remaining binding | 89%
CNCc1ccc(-c2cc(-c3nc(-c4ccc(S(=O)(=O)C(C)C)cc4)cnc3N)on2)cc1 | enzyme activity, inhibitor | 2 µM | inhibition | 1%
